Measured values: ChEMBL document CHEMBL2434951, “Synthesis and antimicrobial activity of polyhalobenzonitrile quinazolin-4(3H)-one derivatives” (2013)
Values after ≈ are worked out from the molar mass of the structure shown. Active and inactive are the calls of the source. The rule behind the calls is not given here.

Experiments:
Assay type in all cases: functional
Candida albicans [1] = experiment: Antifungal activity against Candida albicans ATCC 10231 assessed as growth inhibition at 1000 ug/mL after 24 hrs by disk diffusion assay; details: for zone of inhibition at 1000 µg/mL: ATCC 10231, 24 h, read-out: DIZ
Procedure, shortened: (§1)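 Disk diffusion on nutrient agar, inoculum spread evenly. Disks of 6 mm Whatman No. 1 paper, dry-heat sterilized at 121 °C for 1 h, soaked in test compound at 1000 (micro)g/mL. Norfloxacin and chlorothalonil disks as positive controls, DMSO disks as negative control. Plates incubated 24 h at 37 °C. Inhibition zone diameter measured in mm.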

Staphylococcus aureus [2] = experiment: Bactericidal activity against Staphylococcus aureus ATCC 6538 after 18 to 24 hrs; details: read-out: MBC99.9
Procedure, shortened: (§2)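 After the liquid dilution MIC tubes, 0.1 mL from each tube spread on agar plates. Colonies counted after 18–24 h incubation at 35 °C. MBC taken as the lowest drug concentration killing 99.9% of the inoculum.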

Candida albicans [3] = experiment: Antifungal activity against Candida albicans ATCC 10231 assessed as growth inhibition after 24 hrs by liquid dilution method; details: ATCC 10231, 24 h
Procedure, shortened: (§3)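 Liquid (tube) dilution. Compounds and positive controls in DMSO at 11 concentrations from 0.98 upward. Each tube held 1 mL compound solution plus bacterial or fungal inoculum and sterile water. Incubated 24 h, then checked for turbidity; MIC is the lowest concentration without growth. Chlorothalonil, norfloxacin and fluconazole as standards.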

Bacillus cereus [4] = experiment: Bactericidal activity against Bacillus cereus ATCC 14579 after 18 to 24 hrs; details: read-out: MBC99.9; procedure, shortened: as §2
Bacillus cereus [5] = experiment: Antibacterial activity against Bacillus cereus ATCC 14579 assessed as growth inhibition at 1000 ug/mL after 24 hrs by disk diffusion assay; details: ATCC 14579, 24 h, read-out: DIZ; procedure, shortened: as §1
Staphylococcus aureus [6] = experiment: Antibacterial activity against Staphylococcus aureus ATCC 6538 assessed as growth inhibition at 1000 ug/mL after 24 hrs by disk diffusion assay; details: ATCC 6538, 24 h, read-out: DIZ; procedure, shortened: as §1
Candida albicans [7] = experiment: Fungicidal activity against Candida albicans ATCC 10231 after 18 to 24 hrs; details: read-out: MFC99.9; procedure, shortened: as §2
Bacillus cereus [8] = experiment: Antibacterial activity against Bacillus cereus ATCC 14579 assessed as growth inhibition after 24 hrs by liquid dilution method; details: ATCC 14579, 24 h; procedure, shortened: as §3
Pseudomonas aeruginosa [9] = experiment: Antibacterial activity against Pseudomonas aeruginosa ATCC 15442 assessed as growth inhibition at 1000 ug/mL after 24 hrs by disk diffusion assay; details: ATCC 15442, 24 h, read-out: DIZ; procedure, shortened: as §1
Escherichia coli [10] = experiment: Antibacterial activity against Escherichia coli ATCC 8099 assessed as growth inhibition at 1000 ug/mL after 24 hrs by disk diffusion assay; details: ATCC 8099, 24 h, read-out: DIZ; procedure, shortened: as §1
Staphylococcus aureus [11] = experiment: Antibacterial activity against Staphylococcus aureus ATCC 6538 assessed as growth inhibition after 24 hrs by liquid dilution method; details: ATCC 6538, 24 h; procedure, shortened: as §3
Pseudomonas aeruginosa [12] = experiment: Antibacterial activity against Pseudomonas aeruginosa ATCC 15442 assessed as growth inhibition after 24 hrs by liquid dilution method; details: ATCC 15442, 24 h; procedure, shortened: as §3
Escherichia coli [13] = experiment: Antibacterial activity against Escherichia coli ATCC 8099 assessed as growth inhibition after 24 hrs by liquid dilution method; details: ATCC 8099, 24 h; procedure, shortened: as §3

SMILES	diameter of the inhibition zone (DIZ) (Candida albicans [1])	MBC (Staphylococcus aureus [2]) [µg/mL]	MIC (Candida albicans [3]) [µg/mL]	MBC (Bacillus cereus [4]) [µg/mL]	zone of inhibition at 1000 µg/mL (Bacillus cereus [5]) [mm]	zone of inhibition at 1000 µg/mL (Staphylococcus aureus [6]) [mm]	MFC (Candida albicans [7]) [µg/mL]	MIC (Bacillus cereus [8]) [µg/mL]	zone of inhibition at 1000 µg/mL (Pseudomonas aeruginosa [9]) [mm]	zone of inhibition at 1000 µg/mL (Escherichia coli [10]) [mm]	MIC (Staphylococcus aureus [11]) [µg/mL]	MIC (Pseudomonas aeruginosa [12]) [µg/mL]	MIC (Escherichia coli [13]) [µg/mL]	zone of inhibition at 1000 µg/mL (Candida albicans [1]) [mm]
N#Cc1c(Cl)c(Cl)c(Nc2ccc(N3CCCCC3)c3c(=O)[nH]cnc23)c(C#N)c1Cl	inactive	4.6 (≈ 9.71 µM)	2.6 (≈ 5.49 µM)	6.5 (≈ 13.7 µM)	15	9.7	41.7 (≈ 88 µM)	0.5 (≈ 1.06 µM)	8.7	9	0.7 (≈ 1.48 µM)	1.3 (≈ 2.74 µM)	1 (≈ 2.11 µM)	
Cc1cc(C)cc(Nc2ccc(Nc3c(Cl)c(Cl)c(C#N)c(Cl)c3C#N)c3nc[nH]c(=O)c23)c1		31.3 (≈ 61.4 µM)	5.2 (≈ 10.2 µM)	31.3 (≈ 61.4 µM)	10.3	10	52.1 (≈ 102 µM)	0.7 (≈ 1.37 µM)	10	11.5	0.8 (≈ 1.57 µM)	20.8 (≈ 40.8 µM)	7.8 (≈ 15.3 µM)	7
CCn1cc(C(=O)O)c(=O)c2cc(F)c(N3CCNCC3)cc21 [NORFLOXACIN]		5.2 (≈ 16.3 µM)		6.5 (≈ 20.4 µM)	18.6	17		0.6 (≈ 1.88 µM)	16.8	20	1.2 (≈ 3.76 µM)	0.7 (≈ 2.19 µM)	0.5 (≈ 1.57 µM)	21.8
N#Cc1c(Cl)c(Cl)c(Nc2ccc(Nc3cccc(Cl)c3)c3c(=O)[nH]cnc23)c(C#N)c1Cl		31.3 (≈ 60.6 µM)	1.7 (≈ 3.29 µM)	41.7 (≈ 80.8 µM)	9	8.5	31.3 (≈ 60.6 µM)	0.5 (≈ 0.969 µM)	8.7	9	0.7 (≈ 1.36 µM)	20.8 (≈ 40.3 µM)	7.8 (≈ 15.1 µM)	9
N#Cc1c(Cl)c(Cl)c(Nc2ccc(Nc3ccc(F)cc3)c3c(=O)[nH]cnc23)c(C#N)c1Cl		6.5 (≈ 13 µM)	1.7 (≈ 3.4 µM)	6.5 (≈ 13 µM)	18	11.5	52.1 (≈ 104 µM)	0.7 (≈ 1.4 µM)	11	9	0.8 (≈ 1.6 µM)	1.7 (≈ 3.4 µM)	6.5 (≈ 13 µM)	10.5
N#Cc1c(Cl)c(Cl)c(Cl)c(C#N)c1Cl [CHLOROTHALONIL]		2 (≈ 7.52 µM)	0.7 (≈ 2.63 µM)	1.7 (≈ 6.39 µM)	15.5	14	7.8 (≈ 29.3 µM)	0.7 (≈ 2.63 µM)	15.8	18.5	1.3 (≈ 4.89 µM)	1.7 (≈ 6.39 µM)	0.5 (≈ 1.88 µM)	17
OC(Cn1cncn1)(Cn1cncn1)c1ccc(F)cc1F [FLUCONAZOLE]			2 (≈ 6.53 µM)				15.6 (≈ 50.9 µM)							
CN(C)c1ccc(Nc2c(Cl)c(Cl)c(C#N)c(Cl)c2C#N)c2nc[nH]c(=O)c12		2.6 (≈ 6 µM)	0.5 (≈ 1.15 µM)	3.3 (≈ 7.61 µM)	18	14.3	7.8 (≈ 18 µM)	0.8 (≈ 1.84 µM)	15	19	3.3 (≈ 7.61 µM)	2 (≈ 4.61 µM)	1.3 (≈ 3 µM)	15.5
Cc1ccccc1Nc1ccc(N)c2nc[nH]c(=O)c12					6	8		167 (≈ 626 µM)	8.5	9	250 (≈ 939 µM)	417 (≈ 1560 µM)	250 (≈ 939 µM)	10
